Assay results pooled from the literature.
Lines come from different studies, so protocols differ.
SLC6A2: Sodium-dependent noradrenaline transporter (SLC6A2, Homo sapiens, UniProt P23975)
CHEK2: Serine/threonine-protein kinase Chk2 (CHEK2, Homo sapiens, UniProt O96017)
MPO: Myeloperoxidase (MPO, Homo sapiens, UniProt P05164)

N#CC[C@@]12C[C@@H]1[C@@H](n1cnc3c(NCCCCCCc4ccccc4)nc(I)nc31)[C@H](O)[C@@H]2O — inhibition (SLC6A2; transporter uptake, inhibitor, radiometric; HEK293; 10 µM): 0%
CCCCC(=O)Nc1ccc(-c2ccc3ncn(CCC)c(=O)c3c2)cn1 — remaining binding (CHEK2; binding, competition with immobilised ligand; 0.5 µM): 96%
CC(C)OCCn1c(=S)[nH]c(=O)c2[nH]ccc21 — remaining activity (MPO; enzyme activity, inhibitor; 0.156 µM): 93.7%
Cc1cc(O)c(-c2ccc([C@@H](C)CN(C)C)cc2)c2c1[nH]c(=O)c1sccc12 — inhibition (Peripheral plasma membrane protein CASK (CASK, Homo sapiens, UniProt O14936); cell-free assay, inhibitor; 0.1 µM, lysate): 3.12%
C1=C/COCc2cc(ccc2OCCN2CCCC2)Nc2nccc(n2)-c2cccc(c2)COC/1 — remaining binding (Fibroblast growth factor receptor 1 (FGFR1, Homo sapiens, UniProt P11362); binding; 0.1 µM): 88%
CCOC(=O)[C@@]12C[C@@H]1[C@@H](n1cnc3c(NCCCCCCc4ccccc4)nc(C#Cc4ccc(Cl)s4)nc31)[C@H](O)[C@@H]2O — inhibition (SLC6A2; ligand displacement, radioligand; 10 µM): 83%
COc1ccc2oc(-c3ccc4nc(N)oc4c3)c/c(=N\c3ccccc3NC(=O)CCN)c2c1 — remaining binding (CHEK2; binding; 1 µM): 76%
NC/C(=C\F)COc1cccc(Cn2c(=S)[nH]c(=O)c3[nH]cnc32)c1 — inhibition (MPO; enzyme activity, inhibitor, fluorescence; 3 µM): 99.7%
OC[C@@]12C[C@@H]1[C@@H](n1cnc3c(Nc4ccccc4)nc(I)nc31)[C@H](O)[C@@H]2O — inhibition (SLC6A2; ligand displacement, radioligand; 10 µM): 5%
